Assay results taken from ChEMBL document CHEMBL4402595, “Discovery of Orally Bioavailable Chromone Derivatives as Potent and Selective BRD4 Inhibitors: Scaffold Hopping, Optimization, and Pharmacological Evaluation” (J Med Chem, 2020).

Legend:
[1] = molecular target: T1, Bromodomain-containing protein 4 (Homo sapiens, UniProt O60885); assay: Inhibition of BRD4 in poly(I:C)-stimulated human SAECs TLR3-inducible CIG5 gene expression at 10 uM pre-incubated for 24 hrs before poly(I:C) stimulation for 4 hrs by qRT-PCR analysis relative to control
[2] = molecular target: T1, Bromodomain-containing protein 4; assay: Inhibition of BRD4 in poly(I:C)-stimulated human SAECs TLR3-inducible IL-6 gene expression pre-incubated for 24 hrs before poly(I:C) stimulation for 4 hrs by qRT-PCR analysis
[3] = molecular target: T1, Bromodomain-containing protein 4; assay: Binding affinity to recombinant BRD4 BD2 (unknown origin) incubated for 1 hr by TR-FRET assay
[4] = Unbound fraction in mouse plasma at 2 uM; format: ADME, cell-free
[5] = molecular target: CYP3A4 (Homo sapiens, UniProt P08684); assay: Inhibition of CYP3A4 (unknown origin) at 10 uM using midazolam substrate relative to control; format: ADME; settings: probe midazolam
In short: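 The CYP3A4 assay was run with midazolam or with testosterone as substrate.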

[6] = molecular target: CYP2C9 (Homo sapiens, UniProt P11712); assay: Inhibition of CYP2C9 (unknown origin) at 10 uM relative to control; format: ADME
[7] = molecular target: CYP2C19 (Homo sapiens, UniProt P33261); assay: Inhibition of CYP2C19 (unknown origin) at 10 uM relative to control; format: ADME
[8] = molecular target: T2, CYP2B6 (Homo sapiens, UniProt P20813); assay: Inhibition of CYP2B6 (unknown origin) at 10 uM relative to control; format: ADME
T2 sequence (P20813 whole entry): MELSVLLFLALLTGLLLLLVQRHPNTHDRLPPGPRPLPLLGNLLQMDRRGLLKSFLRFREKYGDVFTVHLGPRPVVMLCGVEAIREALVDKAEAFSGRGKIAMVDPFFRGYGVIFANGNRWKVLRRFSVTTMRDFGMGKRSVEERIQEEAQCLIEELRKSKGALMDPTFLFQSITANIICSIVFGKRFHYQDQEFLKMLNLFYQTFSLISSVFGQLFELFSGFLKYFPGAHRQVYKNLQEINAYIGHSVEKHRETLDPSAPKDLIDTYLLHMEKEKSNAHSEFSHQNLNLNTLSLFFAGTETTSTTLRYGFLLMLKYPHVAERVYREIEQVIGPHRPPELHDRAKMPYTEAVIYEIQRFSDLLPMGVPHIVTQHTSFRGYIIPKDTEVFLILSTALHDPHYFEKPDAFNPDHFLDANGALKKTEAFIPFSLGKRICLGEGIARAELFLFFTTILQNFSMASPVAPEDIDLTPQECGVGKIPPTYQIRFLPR

[9] = molecular target: Voltage-gated inwardly rectifying potassium channel KCNH2 (Homo sapiens, UniProt Q12809); assay: Inhibition of human ERG
Chain of Voltage-gated inwardly rectifying potassium channel KCNH2 (Q12809 whole entry): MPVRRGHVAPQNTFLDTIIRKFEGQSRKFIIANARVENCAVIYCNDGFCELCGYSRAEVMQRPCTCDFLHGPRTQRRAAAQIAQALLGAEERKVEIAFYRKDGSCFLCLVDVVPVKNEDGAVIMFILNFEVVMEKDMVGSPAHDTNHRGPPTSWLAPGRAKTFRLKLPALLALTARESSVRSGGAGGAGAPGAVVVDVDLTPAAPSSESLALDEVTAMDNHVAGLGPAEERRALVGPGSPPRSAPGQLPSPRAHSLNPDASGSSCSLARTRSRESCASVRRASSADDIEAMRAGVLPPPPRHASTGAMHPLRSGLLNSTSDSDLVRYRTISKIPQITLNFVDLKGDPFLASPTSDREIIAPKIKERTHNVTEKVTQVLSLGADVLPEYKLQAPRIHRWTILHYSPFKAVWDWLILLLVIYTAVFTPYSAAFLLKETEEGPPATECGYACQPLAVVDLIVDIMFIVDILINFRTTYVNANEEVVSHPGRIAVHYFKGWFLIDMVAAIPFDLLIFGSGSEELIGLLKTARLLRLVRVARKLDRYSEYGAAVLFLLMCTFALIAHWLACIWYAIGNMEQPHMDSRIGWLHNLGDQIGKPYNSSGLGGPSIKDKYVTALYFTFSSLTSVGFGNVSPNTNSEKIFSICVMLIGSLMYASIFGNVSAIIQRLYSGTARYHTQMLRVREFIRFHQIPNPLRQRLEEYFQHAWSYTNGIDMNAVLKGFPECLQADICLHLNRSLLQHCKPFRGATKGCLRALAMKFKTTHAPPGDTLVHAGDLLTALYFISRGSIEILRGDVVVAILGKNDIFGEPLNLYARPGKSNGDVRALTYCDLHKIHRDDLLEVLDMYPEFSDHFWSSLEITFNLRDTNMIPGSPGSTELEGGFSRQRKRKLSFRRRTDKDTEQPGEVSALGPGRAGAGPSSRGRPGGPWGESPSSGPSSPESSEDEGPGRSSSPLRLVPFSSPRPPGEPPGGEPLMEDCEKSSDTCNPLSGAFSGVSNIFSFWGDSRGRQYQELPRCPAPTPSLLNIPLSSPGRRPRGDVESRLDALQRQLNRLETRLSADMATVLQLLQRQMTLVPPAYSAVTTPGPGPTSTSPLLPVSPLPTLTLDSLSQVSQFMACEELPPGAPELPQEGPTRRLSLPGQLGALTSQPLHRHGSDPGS

Chain of CYP2C19 (P33261 whole entry): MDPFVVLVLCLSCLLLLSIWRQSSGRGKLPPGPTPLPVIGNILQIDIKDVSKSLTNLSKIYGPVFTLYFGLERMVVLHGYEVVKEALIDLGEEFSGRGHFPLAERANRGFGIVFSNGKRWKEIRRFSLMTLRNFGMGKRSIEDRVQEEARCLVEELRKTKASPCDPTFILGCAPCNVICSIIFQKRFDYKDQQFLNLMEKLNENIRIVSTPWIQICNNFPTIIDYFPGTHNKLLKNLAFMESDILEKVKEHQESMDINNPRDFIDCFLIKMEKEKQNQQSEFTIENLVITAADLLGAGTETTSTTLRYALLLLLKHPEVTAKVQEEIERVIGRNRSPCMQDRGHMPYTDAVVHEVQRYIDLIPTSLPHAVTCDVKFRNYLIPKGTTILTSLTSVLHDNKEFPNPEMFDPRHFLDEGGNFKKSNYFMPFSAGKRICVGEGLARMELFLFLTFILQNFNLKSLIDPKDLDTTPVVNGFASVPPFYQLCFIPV
Chain of CYP2C9 (P11712 whole entry): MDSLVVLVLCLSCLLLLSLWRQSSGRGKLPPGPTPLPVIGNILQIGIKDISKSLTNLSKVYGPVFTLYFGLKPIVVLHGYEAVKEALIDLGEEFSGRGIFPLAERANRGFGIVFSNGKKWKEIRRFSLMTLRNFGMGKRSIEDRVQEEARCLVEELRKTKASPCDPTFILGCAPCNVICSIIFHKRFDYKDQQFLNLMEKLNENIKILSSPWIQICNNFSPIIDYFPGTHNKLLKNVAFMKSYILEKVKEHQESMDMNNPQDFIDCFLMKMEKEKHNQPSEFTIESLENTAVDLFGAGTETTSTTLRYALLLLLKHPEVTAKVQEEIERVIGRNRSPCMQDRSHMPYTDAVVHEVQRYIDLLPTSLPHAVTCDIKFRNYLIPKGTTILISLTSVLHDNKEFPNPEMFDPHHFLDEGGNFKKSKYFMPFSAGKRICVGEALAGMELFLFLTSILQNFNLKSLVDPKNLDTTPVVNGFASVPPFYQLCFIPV
Chain of CYP3A4 (P08684 whole entry): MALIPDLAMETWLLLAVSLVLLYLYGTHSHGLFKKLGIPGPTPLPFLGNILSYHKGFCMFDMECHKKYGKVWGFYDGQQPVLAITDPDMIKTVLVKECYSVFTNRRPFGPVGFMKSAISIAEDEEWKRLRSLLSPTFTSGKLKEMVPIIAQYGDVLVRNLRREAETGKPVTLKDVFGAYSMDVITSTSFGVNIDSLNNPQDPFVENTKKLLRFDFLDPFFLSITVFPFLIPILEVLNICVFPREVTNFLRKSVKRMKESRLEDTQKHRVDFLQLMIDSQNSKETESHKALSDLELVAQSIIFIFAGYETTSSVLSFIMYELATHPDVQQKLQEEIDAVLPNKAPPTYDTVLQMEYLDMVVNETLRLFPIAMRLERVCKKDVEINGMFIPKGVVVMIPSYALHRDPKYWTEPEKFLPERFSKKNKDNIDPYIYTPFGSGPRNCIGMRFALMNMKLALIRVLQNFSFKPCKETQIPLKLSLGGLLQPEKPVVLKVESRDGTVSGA

Structure (SMILES)	inhibition [1] [%]	IC50 [2] [nM]	IC50 [3] [nM]	Fu [4] [%]	inhibition at 10 µM [5] [%]	inhibition at 10 µM [6] [%]	inhibition at 10 µM [7] [%]	inhibition at 10 µM [8] [%]	IC50 [9] [nM]
COc1cc(OC)c2c(=O)cc(-c3cc(C)c(OC[C@H](O)CN4CCCCC4)c(C)c3)oc2c1	99	1100	684						
COc1cc(OC)c2c(=O)cc(-c3cc(C)c(OC[C@H](O)CN4CCN(C)CC4)c(C)c3)oc2c1				12	9.5	1.9	1.7	27	> 30000
